# From article PMC3099476 (Toxicology and applied pharmacology, 2011)
# Columns and labels:
# [1] = test system: APAP protein adducts in liver; assay: Hepatic APAP protein adducts; format: in vivo, mouse
# B6C3F1 male mice [2] = assay: Serum ALT in APAP toxicity; format: in vivo, mouse
# HIF-1α = conditions: B6C3F1 male mice with APAP toxicity; 1 h; ref James et al., 2006; cited from earlier work
# B6C3F1 male mice [3] = assay: Liver histology necrosis score; format: in vivo, mouse; conditions: score 0 absent to 4 severe
# Outline: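 Six-week male B6C3F1 mice, fasted overnight, dosed at 0800 with the analgesic hepatotoxicant IP, then immediately the test compound (MPT inhibitor, 50 or 10 mg/kg IP) or vehicle. Hepatotoxicant was 200 mg/kg IP in the 10 mg/kg arm. Saline controls included; 3–6 mice per group. Killed at 4 h. Liver H&E sections scored blind by three reviewers, 0 (absent) to 4 (severe); mean ± SE.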
# [4] = APAP 200 mg/kg IP followed by pimonidazole 60 mg/kg IP vs APAP/vehicle, 1 h
"Hepatic APAP protein adducts [1, 4]","Effect of pimonidazole on APAP metabolism ([1]; pimonidazole 60 mg/kg IP after APAP 200 mg/kg IP, 1 h)","Hepatic APAP protein adducts vs saline ([1]; APAP followed by CYC 50 mg/kg IP or vehicle, 1, 2, and 4 h)","Hepatic protein adducts vs saline ([1]; APAP/veh or APAP/CYC 10 mg/kg, 1 h)","APAP protein adducts ([1]; APAP/veh or APAP/CYC 10 mg/kg, 4 h (data not shown))","Hepatic APAP protein adduct levels ([1]; separate experiment, APAP/veh or APAP/CYC 10 mg/kg, 1 h)",SMILES,Serum ALT (B6C3F1 male mice [2]; [4]),HIF-1α induction (HIF-1α),"Necrosis Scores at 4 hours, Mean (B6C3F1 male mice [3]; Table 1A, CYC 50 mg/kg experiment)","Necrosis Scores at 4 hours, Mean (B6C3F1 male mice [3]; Table 1B, CYC 10 mg/kg experiment)","ALT vs saline (B6C3F1 male mice [2]; APAP 200 mg/kg IP followed by CYC 10 mg/kg IP or vehicle, 4 h)","Serum ALT, time course (B6C3F1 male mice [2]; APAP 200 mg/kg IP, at 2, 4, 8, 24 and 48 h, vs saline)","Serum ALT levels (B6C3F1 male mice [2]; APAP 15, 30, 100, or 200 mg/kg IP, sacrificed at 1 h, vs saline)","Serum ALT vs saline (B6C3F1 male mice [2]; APAP followed by CYC 50 mg/kg IP or vehicle, 4 h)"
comparable,no inhibitory affect on APAP metabolism,–,–,–,–,O=[N+]([O-])c1nccn1CC(O)CN1CCCCC1 (centres unmarked) [pimonidazole],comparable,–,–,–,–,–,–,–
–,–,increased,increased above saline,comparable,elevated,"CC(=O)Nc1ccc(O)cc1 [APAP, N-acetyl-p-aminophenol]",–,induction of HIF-1α,3,2,significantly increased,significantly increased above saline,No significant changes,significantly increased
